One series has as its system NIH3T3. Kind of series: Cytotoxicity against mouse NIH3T3 cells assessed as cell viability incubated for 72 hrs by MTT assay. It is filed as toxicity, cell-based. Particulars: nih3t3, 72 h. The method, boiled down:
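NIH/3T3 murine embryonic fibroblasts (5000/well) screened at 10 and 50 μM compound for 72 h at 37 °C, 5% CO2. MTT readout (1 h), DMSO-dissolved formazan read at 570 nm, 690 nm background. DMSO and culture medium define 0 and 100% viability; at least three independent experiments.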
(Tetrazolium dyes change colour on reduction, which living cells bring about.)

Series [1] can be described thus: Induction of doxorubicin sensitization in human A2780 ADR cells expressing ABCB1 assessed as doxorubicin at 3.5 uM incubated for 72 hrs by MTT assay. The class given is functional. Summed up:
(§1)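 ABCB1-expressing A2780/ADR cells (grown in RPMI-1640 with 10% FBS) were exposed to a doxorubicin dilution series, with or without a fixed test-compound level of 1.0, 2.0, 3.5 or 5.0 μM. Viability was read by MTT, with DMSO as 0% and medium as 100%. GI50 values come from at least three independent experiments and are compared with doxorubicin alone on sensitive A2780 cells.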

The subject of a further series is A2780 ADR. Kind of series: Induction of doxorubicin sensitization in human A2780 ADR cells expressing ABCB1 assessed as left shift of the concentration-effect curve at 5 uM incubated for 72 hrs by MTT assay. It is filed as functional, cell-based. The method, boiled down:
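ABCB1-expressing A2780/ADR cells given test compound at 1.0, 2.0, 3.5 or 5.0 μM with a doxorubicin series; MTT viability readout. Shift of doxorubicin concentration-effect curve compared against parental A2780. DMSO and medium define 0 and 100%; at least three independent experiments.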

A short description of series [2]: Induction of doxorubicin sensitization in human A549 cells expressing MCT1 assessed as doxorubicin GI50 at 50 nM incubated for 72 hrs by MTT assay. It is filed as functional. Summed up:
(§2)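 A-549 cells (~5000/well) given test compound at fixed 50, 100 or 500 nM plus doxorubicin dilution series 50 nM–50 μM. Incubated 72 h at 37 °C, 5% CO2, then MTT readout.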

Series [3] can be described thus: Induction of doxorubicin sensitization in human A2780 ADR cells expressing ABCB1 assessed as doxorubicin at 2 uM incubated for 72 hrs by MTT assay. It is filed as functional. Summed up: as §1
In another series the test system is A549. Kind of series: Antiproliferative activity against human A549 cells expressing MCT1 assessed as effect on cell viability incubated for 72 hrs in the presence of glucose by MTT assay. It is filed as functional, cell-based. The method, boiled down:
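A-549 cells (5000/well) with compound over 72 h; glucose added every 12 h to give 25% or 50% of the original 4.5 g/L. Viability by MTT, absorbance 570 nm (690 nm background). DMSO and culture medium define 0 and 100%; at least three independent experiments.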

Series [4] has as its target T1, Monocarboxylate transporter 4 (Homo sapiens) (UniProt O15427).
T1 sequence (whole entry): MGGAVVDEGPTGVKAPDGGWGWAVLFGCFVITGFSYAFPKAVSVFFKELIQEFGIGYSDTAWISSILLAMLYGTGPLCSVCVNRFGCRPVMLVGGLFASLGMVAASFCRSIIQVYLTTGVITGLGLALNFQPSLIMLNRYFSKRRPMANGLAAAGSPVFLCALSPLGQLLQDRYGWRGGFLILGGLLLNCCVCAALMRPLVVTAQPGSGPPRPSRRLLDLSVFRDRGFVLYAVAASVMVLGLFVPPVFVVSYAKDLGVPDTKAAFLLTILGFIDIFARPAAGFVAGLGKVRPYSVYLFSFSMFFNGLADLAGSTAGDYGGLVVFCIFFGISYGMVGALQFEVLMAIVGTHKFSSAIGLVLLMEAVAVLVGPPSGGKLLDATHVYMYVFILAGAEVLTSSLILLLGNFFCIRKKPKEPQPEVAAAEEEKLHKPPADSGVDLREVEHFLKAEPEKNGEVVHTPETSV
Kind of series: Inhibition of MCT4 in human MDA-MB-231 cells assessed as inhibition of acidic lactate extrusion by measuring reduction in pH at 10 uM incubated for 12 hrs by BCECF-AM dye based fluorescence spectrophotometric analysis. It is filed as cell-based. Summed up: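 MDA-MB-231 cells (50,000/well) plated overnight, then treated with 10 μM compound for 12 h at 37 °C. Loaded with BCECF-AM (5 μM, 1 h), washed twice. Intracellular pH from emission ratio against per-plate calibration (pH 4.5–7.5 buffers with 10 μM nigericin and 10 μM valinomycin, 30 min, room temperature).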

The nature of series [5]: Induction of doxorubicin sensitization in human A2780 ADR cells expressing ABCB1 assessed as doxorubicin at 5 uM incubated for 72 hrs by MTT assay. It is filed as functional. Summed up:
as §1

Series [6] in a line: Induction of doxorubicin sensitization in human A549 cells expressing MCT1 assessed as doxorubicin GI50 at 100 nM incubated for 72 hrs by MTT assay. It is filed as functional. Summed up:
as §2

The nature of series [7]: Induction of doxorubicin sensitization in human A2780 ADR cells expressing ABCB1 assessed as doxorubicin at 1 uM incubated for 72 hrs by MTT assay. It is filed as functional. The method, boiled down:
as §1

Series [8] in a line: Antiproliferative activity against human A2780 ADR cells expressing ABCB1 assessed as growth inhibition incubated for 72 hrs by MTT assay. It is filed as functional.
A short description of series [9]: Growth inhibition of human A549 cells expressing MCT1 at 50 uM incubated for 72 hrs by MTT assay relative to control. Particulars: read-out: GI. It is filed as toxicity, cell-based.

Calls of active or inactive are those of the source. No cut-off for these calls is given here.

The values that follow come from ChEMBL document CHEMBL5316296, “Indole Derivatives as New Structural Class of Potent and Antiproliferative Inhibitors of Monocarboxylate Transporter 1 (MCT1; SLC16A1)” (J Med Chem, 2023).

`COC(=O)/C(C#N)=C/c1cn(CC(=O)Nc2ccc(OC)cc2)c2ccccc12`: the Activity entry in the series on NIH3T3 was “Non-Toxic”. The GI50 in series [1] turned out to be 110 nM; in [2], 40 nM; in series [3], 214 nM; in series [5] it was 32.2 nM; in series [6], 27.7 nM; in series [7], 332 nM. The result in the series with A2780 ADR was Active. Moreover, the result in the series with A549 was inactive. In addition, the inhibition entry in series [4] was “inactive”.

For the compound `COC(=O)/C(C#N)=C/c1cn(CC(=O)Nc2c(Cl)cccc2Cl)c2ccccc12`, in the series on NIH3T3, the Activity entry is given as “Non-Toxic”. The inhibition result in [4] is “inactive”.

Consider `COC(=O)/C(C#N)=C/c1cn(CC(=O)Nc2ccc(C)cc2)c2ccccc12`, for which the Activity entry in the series with NIH3T3 is recorded as “Non-Toxic”. Further, the inhibition result in series [4] is “inactive”.

Regarding `COC(=O)/C(C#N)=C/c1cn(CC(=O)Nc2ccc(C)cn2)c2ccccc12`, in the series on NIH3T3, the Activity entry is “Non-Toxic”. The concentration for 50% growth inhibition (GI50) is 32.4 nM in series [1]; 38.6 nM in series [2]; 165 nM in series [3]; 12.9 nM in series [5]; 25.4 nM in [6]; 516 nM in series [7]. Besides, in the series with A2780 ADR, the outcome was Active. Moreover, the outcome with A549 was inactive. Further, the inhibition result in series [4] is “inactive”.

`COC(=O)/C(C#N)=C/c1cn(CC(=O)Nc2ccccn2)c2ccccc12`: in the series on NIH3T3, the Activity result is listed as “Non-Toxic”. The inhibition result in [4] is “inactive”.

For `COC(=O)/C(C#N)=C/c1cn(CC(=O)Nc2ccccc2OC)c2ccccc12`, the Activity entry with NIH3T3 was “Non-Toxic”. Besides, in series [4], the inhibition result was “inactive”.

For `COC(=O)/C(C#N)=C/c1cn(CC(=O)Nc2cccnc2)c2ccccc12`, the Activity entry with NIH3T3 was “Non-Toxic”. In addition, the inhibition result in series [4] is “inactive”.

Take `COC(=O)/C(C#N)=C/c1cn(CC(=O)Nc2ccccc2C)c2ccccc12`: the Activity entry in the series with NIH3T3 is “Non-Toxic”. The inhibition entry in series [4] is “inactive”.

Turning to `COC(=O)/C(C#N)=C/c1cn(CC(=O)Nc2cccc(OC)c2)c2ccccc12`, the Activity result with NIH3T3 was “Non-Toxic”. Also, the inhibition result in series [4] was “inactive”.

In the case of `COc1cccc2c1C(=O)c1c(O)c3c(c(O)c1C2=O)C[C@@](O)(C(=O)CO)C[C@@H]3O[C@H]1C[C@H](N)[C@H](O)[C@H](C)O1` [DOXORUBICIN], in series [8], the GI50 is 802 nM.

Consider `COC(=O)/C(C#N)=C/c1cn(CC(=O)Nc2cccc3ccccc23)c2ccccc12`, for which the Activity entry with NIH3T3 is “Non-Toxic”. In series [4], the inhibition entry was “inactive”.

Turning to `COC(=O)/C(C#N)=C/c1cn(CC(=O)Nc2ccc(Br)cc2)c2ccccc12`, the Activity entry in the series on NIH3T3 was “Non-Toxic”. The inhibition entry in series [4] was “inactive”.

In the case of `COC(=O)/C(C#N)=C/c1cn(CC(=O)Nc2ccc(Cl)cc2)c2ccccc12`, the Activity entry in the series with NIH3T3 is on record as “Non-Toxic”. Further, the inhibition result in series [4] is “inactive”.

On to `COC(=O)/C(C#N)=C/c1cn(CC(=O)Nc2ccc3ccccc3c2)c2ccccc12`, for which the Activity entry in the series on NIH3T3 was “Non-Toxic”. The inhibition entry in series [4] was “inactive”.

Take `COC(=O)/C(C#N)=C/c1cn(CC(=O)Nc2ccc(F)cc2)c2ccccc12`: the Activity entry with NIH3T3 is listed as “Non-Toxic”. Also, the inhibition result in series [4] is “inactive”.

In the case of `N#C/C(=C\c1ccc(O)cc1)C(=O)O` [alpha-CYANO-4-HYDROXYCINNAMIC ACID], the Activity result in the series on NIH3T3 is “Non-Toxic”.

Take `O=C(O)C(=O)CBr` [BROMOPYRUVATE]: the inhibition at 72 h, 50 µM in [9] was ≥ 90%.

For the compound `COC(=O)/C(C#N)=C/c1cn(CC(=O)Nc2ccc(Br)cn2)c2ccccc12`, the Activity result in the series on NIH3T3 was “Non-Toxic”. Besides, the inhibition entry in [4] is “inactive”.

For `COC(=O)/C(C#N)=C/c1cn(CC(=O)Nc2ccccc2)c2ccccc12`, in the series with NIH3T3, the Activity result was “Non-Toxic”. Besides, the inhibition result in series [4] is “inactive”.

In general, GI50 refers to the concentration giving 50% growth inhibition.
